# Assay results: PMC3383389 (Molecular and Biochemical Parasitology, 2012)
# Assays:
# [1] = biological target: Trypanosoma brucei M32 metallocarboxypeptidase TbMCP-1, N-terminally GST-tagged recombinant enzyme (Trypanosoma brucei (Lister 427)); assay: SEC
# TbMCP-1 = biological target: T1, TbMCP-1 (Trypanosoma brucei, UniProt Q386R0); assay: inhibition of FA-Ala-Lys hydrolysis after pre-incubation; assay type: biochemical; conditions: read-out: % residual activity at 5 μM
# T1 sequence (Q386R0 1-503): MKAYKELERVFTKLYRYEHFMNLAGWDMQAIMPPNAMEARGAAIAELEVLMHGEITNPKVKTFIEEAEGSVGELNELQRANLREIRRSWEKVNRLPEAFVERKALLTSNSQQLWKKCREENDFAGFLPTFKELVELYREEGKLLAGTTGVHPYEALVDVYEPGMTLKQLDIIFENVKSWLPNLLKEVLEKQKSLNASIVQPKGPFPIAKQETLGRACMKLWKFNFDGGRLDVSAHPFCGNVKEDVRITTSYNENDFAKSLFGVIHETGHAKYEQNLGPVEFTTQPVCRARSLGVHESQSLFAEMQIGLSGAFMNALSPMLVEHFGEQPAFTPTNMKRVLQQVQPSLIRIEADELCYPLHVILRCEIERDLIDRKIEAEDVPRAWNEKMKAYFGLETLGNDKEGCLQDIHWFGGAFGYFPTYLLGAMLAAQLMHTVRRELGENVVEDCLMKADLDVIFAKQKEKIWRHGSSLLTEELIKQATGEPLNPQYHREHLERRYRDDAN
# Outline: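 GST-fused recombinant TbMCP-1 was expressed in E. coli BL21 Codon Plus (DE3), purified on glutathione-agarose and desalted. The enzyme was pre-incubated with test compound (metal chlorides were tested from 1 µM to 1 mM). Activity was then read continuously at 340 nm with 200 µM furyl-acryloyl-Ala-Lys in 100 mM MOPS, pH 7.3, and reported as % residual activity.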
stoichiometry N [1],Molecule,remaining activity at 5 µM (TbMCP-1) [%]
2,"Trypanosoma brucei M32 metallocarboxypeptidase TbMCP-1, N-terminally GST-tagged recombinant enzyme",
,N=C(N)NCCSC(CC(=O)O)C(=O)O (centres unmarked) [GEMSA],9.1 ± 1.2
